Beta2AR agonist = agonists of human beta-2 adrenergic receptor inducing internalization. response, % (concentration not given with the values). AID 504454. Am2.2-beta2AR cells, FAP receptor internalization, flow cytometry. 0.43% of 340,000 active;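 active = response above a set limit, near 3 SD of response in nonfluorescent compounds, cut at about 42% in these data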
Target sequence (P07550 whole entry, looked up): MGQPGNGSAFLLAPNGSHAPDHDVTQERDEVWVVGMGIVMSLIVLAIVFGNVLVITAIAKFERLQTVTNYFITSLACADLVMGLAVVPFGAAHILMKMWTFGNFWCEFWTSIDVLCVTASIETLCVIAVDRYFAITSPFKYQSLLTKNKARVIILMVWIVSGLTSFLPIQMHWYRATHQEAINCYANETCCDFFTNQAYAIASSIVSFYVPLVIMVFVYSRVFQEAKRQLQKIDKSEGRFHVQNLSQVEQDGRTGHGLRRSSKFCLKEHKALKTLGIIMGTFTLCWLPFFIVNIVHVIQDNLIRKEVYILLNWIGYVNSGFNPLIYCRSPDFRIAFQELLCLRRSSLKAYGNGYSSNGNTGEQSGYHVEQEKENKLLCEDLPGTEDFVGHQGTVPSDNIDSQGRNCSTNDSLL
CCR6 antag = CCR6 (human) receptor antagonism; P51684; CHO-K1 CCR6 PathHunter beta-arrestin, luminescence, CCL20-stimulated; inhibition, % at 20 µM; 0.49% of 340,000 active; AID 493098;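 active = compounds whose inhibition of the agonist-driven luminescence signal at 20 µM reaches about 50%, limit read from the data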;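 also: cells stimulated with CCL20 at 14 nM final; plate controls were DMSO with CCL20 for no effect and DMSO without agonist for full effect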
EBI2 antag = antagonists of human EBI2 receptor. inhibition, % at 5 µM. EBI2 beta-arrestin recruitment, luminescence, 7a,25-OHC stimulated. 0.81% of 360,000 active; in the data active = inhibition above about 38%;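 also: enzyme fragment complementation signal reports receptor beta-arrestin coupling in cells; 0% = agonist plus DMSO wells and 100% = wells without agonist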
CXCR6 block = inhibitors of human CXCR6 receptor | 0.36% of 360,000 active | O00574 | CHO-K1 PathHunter CXCR6 beta-arrestin, luminescence | inhibition, % at 20 µM; in the data active = inhibition above about 34%, passing the limit was not always enough;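 also: antagonist mode with CXCL16 agonist at 10 nM final; 0% = 10 nM CXCL16 with DMSO and 100% = unstimulated wells without agonist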
APJ antagonist = APJ receptor antagonism; P35414; CHO-K1 APJ beta-arrestin complementation, luminescence; inhibition, % at 20 µM; 0.32% of 330,000 active; AID 2521;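 active = inhibition above about 40% at 20 µM, limit read from the data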;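 also: cells challenged with 10 nM apelin-13 agonist together with compound; plate controls were apelin-13 plus DMSO wells for no effect and DMSO wells lacking apelin-13 for full effect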
APJ ag = APJ receptor agonism; P35414; activation, % at 20 µM; 0.11% of 330,000 active; CHO-K1 APJ PathHunter beta-arrestin, luminescence; 0% DMSO wells, 100% apelin;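 active = activation more than six SD over the plate average, tested at 20 µM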;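 also: 0% = DMSO alone and 100% = apelin-13 at 10 nM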
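Test system: CHO-K1 APJ beta-arrestin complementation cell line | Compound: Single test compound dose, 20 µM final, 1% DMSO | Incubation: Compound 90 min 25 °C, reagent 1 h | Measured by: beta-gal luminescence | Read-out basis: APJ–arrestin association signal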
* = called active by the depositor; . = no result shown. Shown are actives, neighbours in structure and some others; about 1.8% of the full set was active somewhere.

SMILES | Beta2AR agonist | CCR6 antag | EBI2 antag | CXCR6 block | APJ antagonist | APJ ag
O=C(O)CNC(=O)c1ccc(OC(F)F)cc1 | 1 | 4 | -10 | 1 | 11 | -5
CCn1c(SCc2c(Cl)cccc2Cl)nc2nc3c(cc2c1=O)CCCC3 | 0 | 35 | 34 | 12 | 33 | -4
COc1ccc(-c2oc3c(c2C(=O)OCCO)C(OCCCO)CCC3)cc1 (configuration not stated) | . | . | -4 | 1 | . | .
COc1ccc(N2CCN(C(=O)c3ccc(Br)cc3)CC2)c([N+](=O)[O-])c1 | 8 | 11 | 72* | 1 | 11 | -2
O=C1C=C(O)c2cccc(O)c2C1=O | 1 | 4 | -18 | 4 | -110 | -3
COc1cccc(N(CC(=O)NCCSc2ccccc2)S(C)(=O)=O)c1 | -5 | -4 | 29 | 2 | 13 | -1
COc1ccc(NC(=S)NC(NC(=O)c2cccc(Cl)c2)C(Cl)(Cl)Cl)c([N+](=O)[O-])c1 (configuration not stated) | 6 | 58* | 9 | 20 | 39 | -4
CCN(CC)CCn1c(NC(=O)c2ccccc2O)nc2ccccc21 | -3 | . | -5 | 57* | 27 | -1
CCOC(=O)c1ccc(N=c2sc(C(=O)OC)cc(=O)n2Cc2ccc3c(c2)OCO3)cc1 | 27 | 10 | 73* | 5 | 15 | -5
Cc1cc(C)c2nc(NNC(=O)c3ccc(S(=O)(=O)N4CC(C)CC(C)C4)cc3)sc2c1 (configuration not stated) | 43* | 21 | 9 | 13 | -3 | -2
Cc1ccc(N=C2C(=O)Nc3ccc(C)c(Br)c32)cc1 | -27 | 99* | 2 | 36 | 5 | -9
CCOc1ccc(Br)cc1S(=O)(=O)Nc1ccc(NC(=O)c2ccccc2C)cc1 | 2 | -12 | -11 | 6 | -2 | -1
CCc1ccccc1NC(=O)Cn1nnc(C(=O)NCc2cccc(OC)c2)c1N | -4 | 2 | 4 | 0 | 13 | 3
CC(C)(C)SCCNC(=O)COc1ccc(Cl)cc1 | -5 | 5 | 33 | 5 | 2 | 1
CCOc1cc(/C=N/N=C/c2ccc(O)c(OCC)c2)ccc1O | -3 | 8 | 3 | -2 | 23 | -4
CC1CCCN(C2=NC(=O)/C(=C/c3cn(-c4ccccc4)nc3-c3cccc(S(=O)(=O)N(C)C)c3)S2)C1 (configuration not stated) | 6 | -7 | 68* | 17 | 7 | -1
Cc1ccccc1SCC(=O)OCC(=O)NCc1ccccc1 | -6 | 10 | -4 | -10 | 4 | -4
CC(NC(=O)/C=C/c1ccccc1)c1ccccc1 (configuration not stated) | -1 | 0 | -2 | 3 | 7 | 1
Cc1ccc2cc(/C=C/C(=O)c3ccco3)c(Cl)nc2c1 | 56* | 16 | 9 | 3 | -2 | 1
CCOC(=O)c1c(O)cc(C)cc1Nc1ccccc1 | -44 | 14 | -2 | 4 | 6 | -4
CCCCN(C)C(=O)c1ccc(Nc2nc(C(N)COCc3ccccc3)cs2)nc1 (configuration not stated) | . | . | -4 | 8 | . | .
COc1cc(/C=C2\SC(=O)N(Cc3ccc(Cl)cc3)C2=O)cc([N+](=O)[O-])c1O | 25 | 56* | 13 | 38 | . | .
Nc1[nH]c(C(=O)c2ccccc2)c(-c2ccccc2Br)c1C(=O)c1ccccc1 | . | . | 6 | 11 | . | .
CCN(C(=O)COC(=O)c1cccnc1SC)C1CCCCC1 | 0 | 4 | 13 | -6 | 8 | -1
Cc1ccc(S(=O)(=O)N2CCN(C(=O)COC(=O)c3ccccc3OC(F)F)CC2)c(C)c1 | 4 | 5 | 10 | -5 | . | .
SMILES | Beta2AR agonist | CCR6 antag | EBI2 antag | CXCR6 block | APJ antagonist | APJ ag
CCOC(=O)c1ccc(NC(=O)c2ccccc2[N+](=O)[O-])cc1 | 1 | 1 | -1 | 2 | 23 | -4
N#Cc1ccc(Nc2nc(-c3ccc(O)cc3O)cs2)cc1C(F)(F)F | 7 | 4 | 56* | -23 | 3 | 6
COc1ccccc1NC(=O)COc1ccc(/C=N/NC(=O)CSCc2ccc(Cl)cc2)cc1 | -5 | 2 | 15 | 6 | 64* | -4
OC[C@@H]1CN(Cc2ccco2)C[C@H](n2cnc3c(NC4CCC4)ncnc32)O1 | . | . | -14 | -3 | . | .
COc1ccc2nc(C)cc(N/N=C/c3ccccc3)c2c1 | 47* | 26 | 1 | 4 | -10 | 21
Cc1cc(C)c2c(c1)/C(=C/C(=O)c1ccc(Br)s1)C(=O)N2 | 65* | 15 | 74* | 9 | -2 | 2
COc1ccc(CNC(=O)c2cn(Cc3ccc(S(=O)(=O)N(C)C)cc3)c(=O)s2)cc1 | . | . | -8 | 7 | . | .
O=C(Nc1ccc(Cl)cc1Cl)c1cccc(N2C(=O)C=CC2=O)c1 | 71* | 47 | -4 | 105* | -5 | -1
COc1cc(/C=C(/C#N)C(=O)NCCc2c[nH]c3ccccc23)ccc1OCc1ccccc1F | 3 | 58* | 28 | 32 | 7 | 11
Cc1cc(Cl)ccc1N=c1ssnc1Cl | -1 | 39 | 38* | 14 | 14 | -2
CNC(CC(=O)c1ccc([N+](=O)[O-])cc1)C(Cl)(Cl)Cl (configuration not stated) | 91* | . | -1 | 90* | . | .
O=c1c(Br)ccc(Br)cc1Br | 70* | 111* | 8 | 95* | . | .
COc1ccc(/C=N/NC(=O)CN(C)S(=O)(=O)c2ccc(NC(C)=O)cc2)cc1 | 11 | 5 | -6 | 0 | -10 | -1
CC(C)(C)C1CCc2c(C(=O)NNC(=O)/C=C/C(=O)O)csc2C1 (configuration not stated) | 48* | -5 | -10 | 4 | -4 | -2
CN(C)CCCNc1nc2cc(-c3ccc(F)cc3)sc2c(=O)n1C | . | . | -6 | 2 | . | .
CCCCNC(=O)C(NC(=O)c1ccc2ccccc2c1)C(=O)c1ccccc1 (configuration not stated) | . | . | 2 | . | . | .
Cn1c(=O)c(C(=O)c2ccccc2)nc2ccccc21 | -9 | 4 | -9 | -7 | 0 | 0
O=C(COc1ccc(Cl)cc1)N1CCN(c2ccc([N+](=O)[O-])c(N3CCCCC3)c2)CC1 | -6 | 10 | 78* | 2 | 17 | -4
O=S(=O)(Nc1cc(Sc2cccc3cccnc23)c(O)c2ccccc12)c1ccc(F)cc1 | . | 65* | . | . | . | .
NC(=O)C1Cc2ccccc2CN1C(=O)c1nn(Cc2ccccc2)c(=O)c2ccccc12 (configuration not stated) | -7 | 10 | -1 | 7 | 2 | 4
N#Cc1ccc(-c2cccnc2)nc1SCc1ccc(Cl)c(Cl)c1 | 37 | 15 | 27 | 2 | . | .
ON1C2CCCCC2N(O)C1c1c(F)c(F)c(F)c(F)c1F (configuration not stated) | -1 | 53* | -1 | 18 | 30 | -12

Assay outcomes from PubChem BioAssay.
